Activity calls are given as the source filed them. No cut-off for these calls is given here.
Legend:
Leishmania braziliensis [1] = assay: Antileishmanial activity against Leishmania braziliensis MHOM/CO/87/UA301 promastigote forms isolated from infected Balb/c mouse assessed as parasite growth inhibition at 20 uM after 96 hrs by MTT assay relative to control; assay type: functional; conditions: MHOM/CO/87/UA301, 96 h, read-out: GI
Procedure, shortened: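 Promastigotes in LIT + 10% FBS at 2x10^6/mL exposed to a single 20 μM concentration for 96 h at 29 °C. MTT (1 mg/mL) added for 4 h in darkness, cells lysed with acidic isopropanol, read at 570 nm. Inhibition relative to untreated parasites; means of three independent experiments.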

Leishmania braziliensis [2] = assay: Antileishmanial activity against Leishmania braziliensis MHOM/CO/87/UA301 promastigote forms isolated from infected Balb/c mouse by neubauer chamber method; assay type: functional
Procedure, shortened: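 Promastigotes seeded at 1x10^6/mL in LIT medium at 29 °C with 0.1–10 μM compound. Growth followed daily by Neubauer chamber counting; three independent experiments per concentration. EC50 obtained by nonlinear regression of concentration–response data.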

[3] = Cytotoxicity against mouse BMDM assessed as reduction in cell viability after 48 hrs by MTT assay; assay type: cell-based; conditions: bone marrow-derived macrophages (BMDM), read-out: LC50
Procedure, shortened: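 Mouse bone-marrow macrophages (BMDM) were differentiated in L-929 conditioned medium and kept at 37 °C, 5% CO2, 90% humidity. Cells at 5×10^4 cells/mL were exposed to compounds at 10 to 100 µM for 48 h. Read-out was MTT reduction as a percentage of control cells. LC50 is the mean of three independent experiments.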

Leishmania braziliensis [4] = assay: Antileishmanial activity against Leishmania braziliensis MHOM/CO/87/UA301 promastigote forms isolated from infected Balb/c mouse assessed as induction of oxidative stress by measuring reduction in mitochondrial dehydrogenase activity at 20 uM after 30 to 180 mins by MTT assay; assay type: functional
Procedure, shortened: (§1)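 10^6 promastigotes in 500 μL per well treated with 20 μM compound at 28 °C, with untreated wells for each time point; sampled between 30 and 180 min. Cells counted, then MTT added (50 μL of 5 mg/mL in PBS) for 4 h. Stopped with acidic isopropanol, read at 570 nm. Pmdh (%) taken relative to untreated parasites as 100%; triplicate.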

Leishmania braziliensis [5] = assay: Inhibition of DHFR in Leishmania braziliensis MHOM/CO/87/UA301 promastigote forms assessed as growth inhibition at 10 uM after 72 hrs in presence of folinic acid by neubauer chamber method
Leishmania braziliensis [6] = assay: Antileishmanial activity against Leishmania braziliensis MHOM/CO/87/UA301 amastigote forms infected in mouse BMDM after 96 hrs by Giemsa staining based assay; assay type: functional; conditions: MHOM/CO/87/UA301, BMDM
Procedure, shortened: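 BMDM mixed 1:10 with L. braziliensis promastigotes in DMEM + 10% FBS on glass coverslips, 18 h at 37 °C, 5% CO2. Medium then replaced with medium containing compound and incubated 96 h under the same conditions. Giemsa-stained macrophages counted for % total and % infected macrophages and amastigotes per macrophage; triplicate.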

[7] = Selectivity index, ratio of LC50 for mouse BMDM to EC50 for Leishmania braziliensis MHOM/CO/87/UA301 amastigote forms infected in mouse BMDM
Leishmania braziliensis [8] = assay: Ratio of EC50 for Leishmania braziliensis MHOM/CO/87/UA301 amastigote forms infected in mouse BMDM to EC50 for Leishmania braziliensis MHOM/CO/87/UA301 promastigote forms; assay type: functional
Leishmania braziliensis [9] = assay: Potency index, ratio of miltefosine EC50 to compound EC50 for Leishmania braziliensis MHOM/CO/87/UA301 promastigote forms isolated from infected Balb/c mouse; assay type: functional
Leishmania braziliensis [10] = assay: Antileishmanial activity against Leishmania braziliensis MHOM/CO/87/UA301 amastigote forms infected in mouse BMDM assessed as induction of nitrite production after 48 hrs by Griess assay; assay type: functional
Procedure, shortened: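 Macrophages infected with L. braziliensis were incubated 48 h with compound at 0.08, 0.80 and 8.0 μM. Controls: untreated infected and uninfected macrophages, three wells each. Nitrite in supernatants measured by Griess reaction against a sodium nitrite standard (detection limit 1.56 μM). Triplicate; expressed as % of untreated infected macrophages.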

Leishmania braziliensis [11] = assay: Antileishmanial activity against Leishmania braziliensis MHOM/CO/87/UA301 promastigote forms isolated from infected Balb/c mouse assessed as induction of oxidative stress by measuring reduction in mitochondrial dehydrogenase activity at 20 uM by MTT assay; assay type: functional; conditions: TDE = time-dependent effect; procedure, shortened: as §1
Leishmania braziliensis [12] = assay: Cytotoxicity against Leishmania braziliensis MHOM/CO/87/UA301 promastigote forms assessed as cell death at 20 uM after 30 mins by MTT assay; conditions: 0.5 h; procedure, shortened: as §1
Leishmania braziliensis [13] = assay: Inhibition of CuZn-SOD in Leishmania braziliensis MHOM/CO/87/UA301 promastigote forms assessed as reduction in superoxide level at 0.012 to 1.2 uM after 30 mins by spectrophotometric based xanthine oxidase coupled enzyme assay
Procedure, shortened: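 Promastigotes (4 million in 500 μL) treated at 0.012, 0.12 and 1.2 μM, then pelleted. Sonicated in STE buffer pH 7.8 and centrifuged; protein measured by Bradford. SOD activity read as NBT reduction by superoxide from xanthine/xanthine oxidase (8.4 U) with EDTA, Na2CO3 and albumin. 30 min at 27 °C, CuCl2 added, A595 measured; controls without xanthine oxidase; triplicate.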

Leishmania braziliensis [14] = assay: Inhibition of DHFR in Leishmania braziliensis MHOM/CO/87/UA301 promastigote forms assessed as growth inhibition at 0.5 uM after 72 hrs in presence of folinic acid by neubauer chamber method
Leishmania braziliensis [15] = assay: Inhibition of DHFR in Leishmania braziliensis MHOM/CO/87/UA301 promastigote forms assessed as growth inhibition at 2 uM after 72 hrs in presence of folinic acid by neubauer chamber method

EC50 (Leishmania braziliensis [2]) [µM]	SMILES	inhibition of growth at 20 µM (Leishmania braziliensis [1]) [%]	other results
> 20	Fc1ccc(/C=N/Nc2nnc(Cl)c3ccccc23)cc1	17.8	
> 20	C/C(=N\Nc1nnc(Cl)c2ccccc12)c1cc(Cl)ccc1Cl	20	
> 20	Clc1cccc(/C=N/Nc2nnc(Cl)c3ccccc23)c1	7.03	
> 20	COc1cc([N+](=O)[O-])ccc1/C=N/Nc1nnc(Cl)c2ccccc12	11.9	
> 20	O=[N+]([O-])c1cccc(/C=N/Nc2nnc(Cl)c3ccccc23)c1	10.6	
> 20	C/C(=N\Nc1nnc(Cl)c2ccccc12)c1cccc([N+](=O)[O-])c1	9.46	
< 20	O=[N+]([O-])c1ccc(C=NNc2nnc(Cl)c3ccccc23)cc1	41.9 to 58.1	
> 20	C/C(=N\Nc1nnc(Cl)c2ccccc12)c1ccccc1	37	
> 20	C/C(=N\Nc1nnc(Cl)c2ccccc12)c1ccc([N+](=O)[O-])cc1	19.1	
> 20	C/C(=N\Nc1nnc(Cl)c2ccccc12)c1ccc(O)cc1	22.9	
> 20	C/C(=N\Nc1nnc(Cl)c2ccccc12)c1ccc(Br)cc1	10.6	
≥ 20	Clc1nnc(N/N=C/c2ccco2)c2ccccc12	40.9 to 59.1	
> 20	Oc1ccccc1/C=N\Nc1nnc(Cl)c2ccccc12	33.9 to 64.2	
> 20	Clc1nnc(N/N=C/c2ccccc2)c2ccccc12	8.46	
	CN(Cc1cnc2nc(N)nc(N)c2n1)c1ccc(C(=O)N[C@@H](CCC(=O)O)C(=O)O)cc1		inhibition (Leishmania braziliensis [15]): Active
> 20	Clc1ccc(C=NNc2nnc(Cl)c3ccccc23)cc1	16.8	
> 20	Clc1nnc(N/N=C/c2cccc(Br)c2)c2ccccc12	5.89	
> 20	Clc1nnc(NN=Cc2ccc(Br)cc2)c2ccccc12	17.2	
> 20	C/C(=N\Nc1nnc(Cl)c2ccccc12)c1ccc(Cl)cc1Cl	37.5	

SMILES	EC50 (Leishmania braziliensis [2]) [µM]	inhibition of growth at 20 µM (Leishmania braziliensis [1]) [%]	other results
CCCCCCCCCCCCCCCCOP(=O)([O-])OCC[N+](C)(C)C [MILTEFOSINE]	20 to 25	67.8	CC50 at 48 h [3]: 125 µM; Activity (Leishmania braziliensis [4]): inactive; inhibition (Leishmania braziliensis [5]): inactive
O=[N+]([O-])c1ccc(C=NNc2nnc(Cl)c3ccccc23)o1	0.12	13.5 to 86.5	CC50 at 48 h [3]: 14 µM; EC50 (Leishmania braziliensis [6]): 0.59 µM; Selectivity Index [7]: 23.7; Ratio EC50 (Leishmania braziliensis [8]): 4.9; Ratio EC50 (Leishmania braziliensis [9]): 208; Activity (Leishmania braziliensis [10]): Dose-dependent effect; Activity (Leishmania braziliensis [11]): Tde; Activity (Leishmania braziliensis [12]): Non-Toxic; inhibition (Leishmania braziliensis [13]): inactive; inhibition (Leishmania braziliensis [14]): inactive
O=[N+]([O-])c1ccc(C=NNc2nnc(Cl)c3ccccc23)s1	3.2	11.5 to 88.5	CC50 at 48 h [3]: < 10 µM; Ratio EC50 (Leishmania braziliensis [9]): 8

Reference: ChEMBL document CHEMBL3994631, “Design, synthesis, structure-activity relationship and mechanism of action studies of a series of 4-chloro-1-phthalazinyl hydrazones as a potent agent against Leishmania braziliensis” (Eur J Med Chem, 2017)
